Experimental data reported in ChEMBL document CHEMBL1155435, “Design, synthesis and evaluation of constrained tetrahydroimidazopyrimidine derivatives as antagonists of corticotropin-releasing factor type 1 receptor (CRF1R)” (Bioorg Med Chem Lett, 2010).
Calls of active or inactive are those of the source. No cut-off for these calls is given here.

System: not listed separately
Assay: Ratio of drug level in mouse brain to plasma at 32 mg/kg, ip after 1 hr
Format: ADME, organism-based
Parameters: dose 32 mg/kg, route intraperitoneal
Details: not given
Outline: (§1)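 Mice were dosed ip at 32 mg/kg in cremophor/DMSO/water (1:1:8). Brain and plasma were sampled at 30 min and 1 h after dosing. Brain level is given as ng compound per g brain, alongside the brain/plasma concentration ratio.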

Row | Kp at 1 h | Structure (SMILES)
1 | 1 | CCCN(Cc1c(C(F)(F)F)nc2n1CCCN2c1c(C)cc(C)cc1C)CC1CC1

Molecular target: T1, Corticotropin-releasing factor receptor 1 (Homo sapiens, UniProt P34998)
T1 sequence (P34998 whole entry): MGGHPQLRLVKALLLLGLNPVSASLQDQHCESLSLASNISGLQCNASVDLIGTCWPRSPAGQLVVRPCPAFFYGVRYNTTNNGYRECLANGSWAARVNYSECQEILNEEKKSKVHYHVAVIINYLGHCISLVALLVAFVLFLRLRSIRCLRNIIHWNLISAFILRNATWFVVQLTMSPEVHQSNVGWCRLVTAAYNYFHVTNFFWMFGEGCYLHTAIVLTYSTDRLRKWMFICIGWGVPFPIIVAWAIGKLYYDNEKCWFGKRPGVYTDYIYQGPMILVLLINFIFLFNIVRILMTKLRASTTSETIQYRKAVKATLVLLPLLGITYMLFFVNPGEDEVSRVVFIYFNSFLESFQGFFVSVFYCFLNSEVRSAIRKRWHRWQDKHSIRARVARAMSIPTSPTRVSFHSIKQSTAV
Assay: Displacement of [125I]Tyr-o-CRF from human CRFR1 expressed in human IMR32 cells
Format: cell-based, IMR-32
Details: not given
Outline: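 Radioligand displacement of [125I]-Tyr-o-CRF from human CRF1 receptor expressed endogenously on intact IMR-32 human neuroblastoma cells. The protocol follows an earlier report.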

Row | Structure (SMILES) | Ki [µM]
2 | CCCN(Cc1c(C(F)(F)F)nc2n1CCCN2c1c(C)cc(C)cc1C)CC1CCC1 | 0.021
3 | CCCN(CC1CC1)C(=O)c1c(C(F)(F)F)nc2n1CCCN2c1c(C)cc(C)cc1C | 1.2
4 | C=CCN(CC=C)C(=O)c1c(C(F)(F)F)nc2n1CCCN2c1c(C)cc(C)cc1C | 0.019
5 | Cc1cc(C)c(N2CCCn3c2nc(C(F)(F)F)c3CN2CC=CCC2)c(C)c1 | 0.364
6 | Cc1cc(C)c(N2CCCn3c2nc(C(F)(F)F)c3CN(CCc2ccccc2)CC(F)(F)F)c(C)c1 | 0.038
7 | Cc1cc(C)c(N2CCCn3c2nc(C(F)(F)F)c3CN2CCCN(C)CC2)c(C)c1 | > 5
8 | CCCN(CC1CC1)C(=O)c1c(C)nc2n1CCCN2c1c(C)cc(C)cc1C | > 5
9 | Cc1cc(C)c(N2CCCn3c2nc(C(F)(F)F)c3CN(CC2CC2)CC(F)(F)C(F)(F)F)c(C)c1 | 0.014
10 | Cc1cc(C)c(N2CCCn3c2nc(C(F)(F)F)c3CN(CC2CCC2)CC(F)(F)F)c(C)c1 | 0.027
11 | Cc1cc(C)c(N2CCCn3c2nc(C)c3C(=O)N(CC2CC2)CC2CC2)c(C)c1 | 3.4
12 | Cc1cc(C)c(N2CCCn3c2nc(C(F)(F)F)c3CN2CCOCC2)c(C)c1 | 1.51
13 | CCCN(CC1CC1)C(=O)c1c(CC)nc2n1CCCN2c1c(C)cc(C)cc1C | 2.3
14 | C=CCN(CCC)C(=O)c1c(C)nc2n1CCCN2c1c(C)cc(C)cc1C | > 5
15 | CCCN(CCC(F)(F)F)Cc1c(C(F)(F)F)nc2n1CCCN2c1c(C)cc(C)cc1C | 0.063
16 | C=CCN(CCC)Cc1c(C(F)(F)F)nc2n1CCCN2c1c(C)cc(C)cc1C | 0.048
17 | Cc1cc(C)c(N2CCCn3c2nc(C(F)(F)F)c3CN2CCCCC2)c(C)c1 | 0.245
18 | Cc1cc(C)c(N2CCCn3c2nc(C(F)(F)F)c3CN2CCSCC2)c(C)c1 | 0.441
19 | CCCN(Cc1c(C(F)(F)F)nc2n1CCCN2c1c(C)cc(C)cc1C)CC1CC1 | 0.032
20 | CCN(Cc1c(C(F)(F)F)nc2n1CCCN2c1c(C)cc(C)cc1C)CC1CC1 | 0.031
21 | CCCN(CCc1ccccc1)Cc1c(C(F)(F)F)nc2n1CCCN2c1c(C)cc(C)cc1C | 0.067
22 | Cc1cc(C)c(N2CCCn3c2nc(C(F)(F)F)c3CN(CC2CC2)CC(F)(F)F)c(C)c1 | 0.008

Results, then the molecule that gave them:

Row | Ki [µM] | Structure (SMILES)
23 | > 5 | CCc1nc2n(c1C(=O)N(CC)Cc1ccccc1)CCC(=O)N2c1c(C)cc(C)cc1C
24 | > 5 | CCCN(CCC)C(=O)c1c(CC)nc2n1CCC(=O)N2c1c(C)cc(C)cc1C
25 | > 5 | CCCN(Cc1ccccc1)C(=O)c1c(C)nc2n1CCCN2c1c(C)cc(C)cc1C
26 | > 5 | C=CCN(CC=C)C(=O)c1c(C)nc2n1CCC(=O)N2c1c(C)cc(C)cc1C
27 | 1.7 | CCCN(CCc1ccccc1)C(=O)c1c(C)nc2n1CCCN2c1c(C)cc(C)cc1C
28 | > 5 | CCCN(CCC)C(=O)c1c(C)nc2n1CCC(=O)N2c1c(C)cc(C)cc1C
29 | > 5 | CCCN(CC1CC1)C(=O)c1c(C)nc2n1CCC(=O)N2c1c(C)cc(C)cc1C
30 | > 5 | Cc1cc(C)c(N2C(=O)CCn3c2nc(C)c3C(=O)N2CCOCC2)c(C)c1
31 | > 5 | CCCCN(CC)C(=O)c1c(CC)nc2n1CCC(=O)N2c1c(C)cc(C)cc1C
32 | > 5 | C=CCN(CC=C)C(=O)c1c(CC)nc2n1CCC(=O)N2c1c(C)cc(C)cc1C
33 | > 5 | CCCN(CC1CC1)C(=O)c1c(CC)nc2n1CCC(=O)N2c1c(C)cc(C)cc1C
34 | 3.3 | CCCN(CC1CCC1)C(=O)c1c(C)nc2n1CCCN2c1c(C)cc(C)cc1C
35 | > 5 | Cc1cc(C)c(N2C(=O)CCn3c2nc(C)c3C(=O)N2CCN(c3ccccc3F)CC2)c(C)c1

System: Mus musculus
Assay: Anxiolytic activity in ip dosed mouse assessed as decrease reduction of stretched attenuated postures by canopy test
Format: functional
Details: not given
Outline: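 Mouse canopy test for anxiety-like behaviour. Compound was given ip in cremophor/DMSO/water (1:1:8) at several doses. The read-out was the total count of stretched attend postures. The protocol follows an earlier report.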

Row | Structure (SMILES) | Activity
36 | CCCN(Cc1c(C(F)(F)F)nc2n1CCCN2c1c(C)cc(C)cc1C)CC1CC1 | Active

System: not listed separately
Assay: Ratio of drug level in mouse brain to plasma at 32 mg/kg, ip after 30 mins
Format: ADME, organism-based
Parameters: dose 32 mg/kg, route intraperitoneal
Details: not given
Outline: as §1

Row | Kp at 0.5 h | Structure (SMILES)
37 | 1.2 | CCCN(Cc1c(C(F)(F)F)nc2n1CCCN2c1c(C)cc(C)cc1C)CC1CC1

System: not listed separately
Assay: Drug level in mouse brain at 32 mg/kg, ip after 1 hr
Format: ADME, organism-based
Parameters: dose 32 mg/kg, route intraperitoneal
Details: read-out: Drug uptake
Outline: as §1

Row | concentration at 1 h [ng/g] | Structure (SMILES)
38 | 217 | CCCN(Cc1c(C(F)(F)F)nc2n1CCCN2c1c(C)cc(C)cc1C)CC1CC1

System: not listed separately
Assay: Drug level in mouse brain at 32 mg/kg, ip after 30 mins
Format: ADME, organism-based
Parameters: dose 32 mg/kg, route intraperitoneal
Details: read-out: Drug uptake
Outline: as §1

Row | concentration at 0.5 h [ng/g] | Structure (SMILES)
39 | 352 | CCCN(Cc1c(C(F)(F)F)nc2n1CCCN2c1c(C)cc(C)cc1C)CC1CC1
